Measurements reported in ChEMBL document CHEMBL4373640, “Synthesis and antitumor activity of aza-brazilan derivatives containing imidazolium salt pharmacophores” (Medchemcomm, 2019).
pIC50: −log10 of the molar value.

Legend:
Format in all cases: functional, cell-based
[1] = test system: SW480; experiment: Cytotoxicity against human SW480 cells assessed as reduction in cell viability after 48 hrs by MTS assay; conditions: SW480, 48 h
How it was run: (§1)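 Cells (5 × 10^3 per well) were plated 12 h before treatment, then exposed continuously to compound for 48 h. MTS was added, with 1–4 h incubation at 37 °C and OD read at 490 nm. IC50 is the concentration cutting OD by 50% versus untreated cells, taken from dose–response curves. Values are the mean of three independent determinations.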

[2] = test system: MCF7; experiment: Cytotoxicity against human MCF7 cells assessed as reduction in cell viability after 48 hrs by MTS assay; conditions: MCF7, 48 h; how it was run: as §1
[3] = test system: A549; experiment: Cytotoxicity against human A549 cells assessed as reduction in cell viability after 48 hrs by MTS assay; conditions: A549, 48 h; how it was run: as §1
[4] = Cytotoxicity against human SMMC-7221 cells assessed as reduction in cell viability after 48 hrs by MTS assay; conditions: SMMC-7221, 48 h; how it was run: as §1

| SMILES | pIC50 [1] | pIC50 [2] | pIC50 [3] | pIC50 [4] |
| --- | --- | --- | --- | --- |
| COc1ccc(C(=O)C[n+]2c(C)n(CCC(=O)N3C[C@@H]4Cc5ccccc5[C@@H]4c4cccc(OC)c43)c3ccccc32)cc1 | 5.58 | 5.51 | 4.97 | 5.34 |
| COc1cccc2c1N(CCCn1c[n+](Cc3ccc4ccccc4c3)c3cc(C)c(C)cc31)C[C@@H]1Cc3ccc(Br)cc3[C@H]21 | 5.41 | 6.08 | 5.25 | 5.67 |
| COc1cccc2c1N(C(=O)CCn1c(C)[n+](Cc3ccc4ccccc4c3)c3ccccc31)C[C@@H]1Cc3ccccc3[C@H]21 | 6.11 | 6.02 | 5.43 | 5.84 |
| COc1ccc(C(=O)C[n+]2c(C)n(CCCN3C[C@@H]4Cc5cc(OC)c(OC)cc5[C@@H]4c4cccc(OC)c43)c3ccccc32)cc1 | 5.63 | 5.47 | 4.84 | 5.27 |
| COc1cccc2c1N(CCCn1c[n+](Cc3ccc(C)cc3)c3cc(C)c(C)cc31)C[C@@H]1Cc3ccccc3[C@H]21 | 6.25 | 6.17 | 5.82 | 6.18 |
| COc1ccc(C(=O)C[n+]2cn(CCCN3C[C@@H]4Cc5cc(OC)c(OC)cc5[C@@H]4c4cccc(OC)c43)c3cc(C)c(C)cc32)cc1 | 5.74 | 5.67 | 5.08 | 5.35 |
| COc1cc2c(cc1OC)[C@@H]1c3cccc(OC)c3N(CCCn3c[n+](CC(=O)c4ccc5ccccc5c4)c4cc(C)c(C)cc43)C[C@@H]1C2 | 5.86 | 5.95 | 5.31 | 5.77 |
| COc1cccc2c1N(CCCn1c(C)nc3ccccc31)C[C@@H]1Cc3ccc(Br)cc3[C@H]21 | < 4.70 | < 4.70 | < 4.70 | < 4.70 |
| COc1cc2c(cc1OC)[C@@H]1c3cccc(OC)c3N(C(=O)CCn3cnc4cc(C)c(C)cc43)C[C@@H]1C2 | < 4.70 | < 4.70 | < 4.70 | < 4.70 |
| COc1cc2c(cc1OC)[C@@H]1c3cccc(OC)c3N(C(=O)CCn3c(C)nc4ccccc43)C[C@@H]1C2 | < 4.70 | < 4.70 | < 4.70 | < 4.70 |
| COc1cccc2c1N(CCCn1c(C)nc3ccccc31)C[C@@H]1Cc3ccccc3[C@H]21 | < 4.70 | < 4.70 | < 4.70 | < 4.70 |
| COc1cccc2c1N(C(=O)CCn1c[n+](CC(=O)c3ccc4ccccc4c3)c3cc(C)c(C)cc31)C[C@@H]1Cc3ccccc3[C@H]21 | 5.87 | 6.00 | 5.70 | 5.95 |
| COc1cccc2c1N(C(=O)CCn1c(C)[n+](CC(=O)c3ccc4ccccc4c3)c3ccccc31)C[C@@H]1Cc3ccccc3[C@H]21 | 5.84 | 5.84 | 5.33 | 5.82 |
| COc1cccc2c1N(C(=O)CCn1c(C)[n+](Cc3ccc(C)cc3)c3ccccc31)C[C@@H]1Cc3ccccc3[C@H]21 | 5.80 | 5.80 | 5.20 | 5.69 |
| COc1cc2c(cc1OC)[C@@H]1c3cccc(OC)c3N(CCCn3cnc4cc(C)c(C)cc43)C[C@@H]1C2 | < 4.70 | < 4.70 | < 4.70 | < 4.70 |
| COc1cc2c(cc1OC)[C@@H]1c3cccc(OC)c3N(CCCn3c(C)[n+](Cc4ccc5ccccc5c4)c4ccccc43)C[C@@H]1C2 | 5.82 | 5.97 | 5.82 | 5.95 |
| COc1cccc2c1N(C(=O)CCn1c[n+](Cc3ccc4ccccc4c3)c3cc(C)c(C)cc31)C[C@@H]1Cc3ccc(Br)cc3[C@H]21 | 5.98 | 5.98 | 5.84 | 5.96 |
| COc1cccc2c1N(C(=O)CCn1cnc3cc(C)c(C)cc31)C[C@@H]1Cc3ccc(Br)cc3[C@H]21 | < 4.70 | < 4.70 | < 4.70 | < 4.70 |
| COc1cccc2c1N(CCCn1c[n+](Cc3ccc4ccccc4c3)c3cc(C)c(C)cc31)C[C@@H]1Cc3ccccc3[C@H]21 | 6.03 | 6.04 | 5.82 | 6.07 |
| COc1cccc2c1N(C(=O)CCn1c(C)[n+](CC(=O)c3ccc4ccccc4c3)c3ccccc31)C[C@@H]1Cc3ccc(Br)cc3[C@H]21 | 5.76 | 5.84 | 5.58 | 5.80 |
| COc1cccc2c1N(CCCn1c(C)[n+](Cc3ccc4ccccc4c3)c3ccccc31)C[C@@H]1Cc3ccccc3[C@H]21 | 5.67 | 5.99 | 5.24 | 5.69 |

| SMILES | pIC50 [1] | pIC50 [2] | pIC50 [3] | pIC50 [4] |
| --- | --- | --- | --- | --- |
| COc1cccc2c1N(CCCn1c(C)[n+](CC(=O)c3ccc4ccccc4c3)c3ccccc31)C[C@@H]1Cc3ccccc3[C@H]21 | 5.74 | 5.87 | 5.27 | 5.70 |
| COc1cc2c(cc1OC)[C@@H]1c3cccc(OC)c3N(CCCn3c(C)[n+](CC(=O)c4ccc5ccccc5c4)c4ccccc43)C[C@@H]1C2 | 5.69 | 5.67 | 5.08 | 5.26 |
| COc1cccc2c1N(CCCn1cnc3cc(C)c(C)cc31)C[C@@H]1Cc3ccc(Br)cc3[C@H]21 | < 4.70 | < 4.70 | < 4.70 | < 4.70 |
| COc1cccc2c1N(CCCn1c(C)[n+](Cc3ccc4ccccc4c3)c3ccccc31)C[C@@H]1Cc3ccc(Br)cc3[C@H]21 | 5.89 | 6.04 | 5.72 | 5.97 |
| COc1cc2c(cc1OC)[C@@H]1c3cccc(OC)c3N(C(=O)CCn3c(C)[n+](CC(=O)c4ccc5ccccc5c4)c4ccccc43)C[C@@H]1C2 | 5.42 | 5.33 | 5.03 | 5.19 |
| COc1cc2c(cc1OC)[C@@H]1c3cccc(OC)c3N(CCCn3c(C)nc4ccccc43)C[C@@H]1C2 | < 4.70 | < 4.70 | < 4.70 | < 4.70 |
| COc1cccc2c1N(CCCn1c(C)[n+](Cc3ccc(C)cc3)c3ccccc31)C[C@@H]1Cc3ccc(Br)cc3[C@H]21 | 5.79 | 5.97 | 5.85 | 6.01 |
| COc1cccc2c1N(C(=O)CCn1c(C)nc3ccccc31)C[C@@H]1Cc3ccc(Br)cc3[C@H]21 | < 4.70 | < 4.70 | < 4.70 | < 4.70 |
| COc1ccc(C(=O)C[n+]2c(C)n(CCC(=O)N3C[C@@H]4Cc5cc(OC)c(OC)cc5[C@@H]4c4cccc(OC)c43)c3ccccc32)cc1 | 4.81 | < 4.70 | < 4.70 | < 4.70 |
| COc1cccc2c1N(CCCn1c[n+](CC(=O)c3ccc4ccccc4c3)c3cc(C)c(C)cc31)C[C@@H]1Cc3ccc(Br)cc3[C@H]21 | 5.37 | 5.80 | 5.46 | 5.87 |
| COc1cccc2c1N(CCCn1c(C)[n+](Cc3ccc(C)cc3)c3ccccc31)C[C@@H]1Cc3ccccc3[C@H]21 | 5.78 | 5.83 | 5.37 | 5.74 |
| COc1cccc2c1N(C(=O)CCn1c[n+](Cc3ccc4ccccc4c3)c3cc(C)c(C)cc31)C[C@@H]1Cc3ccccc3[C@H]21 | 6.01 | 6.03 | 5.59 | 5.99 |
| COc1cccc2c1N(CCCn1c[n+](CC(=O)c3ccc4ccccc4c3)c3cc(C)c(C)cc31)C[C@@H]1Cc3ccccc3[C@H]21 | 5.84 | 6.04 | 5.83 | 5.96 |
| COc1cc2c(cc1OC)[C@@H]1c3cccc(OC)c3N(CCCn3c[n+](Cc4ccc(C)cc4)c4cc(C)c(C)cc43)C[C@@H]1C2 | 5.70 | 5.70 | 5.32 | 5.77 |
| COc1cccc2c1N(C(=O)CCn1c[n+](CC(=O)c3ccc4ccccc4c3)c3cc(C)c(C)cc31)C[C@@H]1Cc3ccc(Br)cc3[C@H]21 | 5.74 | 5.91 | 5.95 | 6.00 |
| COc1cccc2c1N(C(=O)CCn1c(C)nc3ccccc31)C[C@@H]1Cc3ccccc3[C@H]21 | < 4.70 | < 4.70 | < 4.70 | < 4.70 |
| COc1cc2c(cc1OC)[C@@H]1c3cccc(OC)c3N(CCCn3c(C)[n+](Cc4ccc(C)cc4)c4ccccc43)C[C@@H]1C2 | 5.45 | 5.26 | 4.84 | 5.19 |
| COc1cccc2c1N(CCCn1cnc3cc(C)c(C)cc31)C[C@@H]1Cc3ccccc3[C@H]21 | < 4.70 | < 4.70 | < 4.70 | < 4.70 |
| COc1ccc(C(=O)C[n+]2cn(CCCN3C[C@@H]4Cc5ccccc5[C@@H]4c4cccc(OC)c43)c3cc(C)c(C)cc32)cc1 | 5.76 | 5.90 | 5.85 | 5.85 |
| COc1cccc2c1N(CCCn1c(C)[n+](CC(=O)c3ccc4ccccc4c3)c3ccccc31)C[C@@H]1Cc3ccc(Br)cc3[C@H]21 | 5.90 | 6.02 | 5.79 | 5.95 |
| COc1ccc(C(=O)C[n+]2cn(CCC(=O)N3C[C@@H]4Cc5ccccc5[C@@H]4c4cccc(OC)c43)c3cc(C)c(C)cc32)cc1 | 6.10 | 5.60 | 5.12 | 5.50 |
